Converted amounts (≈) assume the structure as drawn.
What was measured:
Bacillus subtilis = assay: Antibacterial activity against Bacillus subtilis NBRC 3134 after overnight incubation by microdilution method; format: functional
Summary of the method: (§1)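 Broth microdilution MIC. Strains were first grown on YP agar (1% polypeptone, 0.2% yeast extract, 0.1% MgSO4·7H2O, 6% agar) for 12 h, B. subtilis at 37 °C and K. pneumoniae at 27 °C. Samples came from a 10 mg/mL DMSO stock, serially diluted in 96-well plates of strain in YP medium, then incubated overnight at 37 °C. Ampicillin served as reference.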

HL-60 = assay: Cytotoxicity against human HL60 cells after 72 hrs by WST8 assay; format: functional, cell-based; conditions: HL-60, 72 h
Summary of the method: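 HL-60 cells were kept in RPMI-1640 with 10% FBS at 37 °C under 5% CO2. Cells were seeded at 5 × 10^3 per well and preincubated 2 h, then exposed to compound in medium for 72 h. WST-8 was added for a further 3 h, and formazan absorbance was read at 450 nm to give IC50.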

Klebsiella pneumoniae = assay: Antibacterial activity against Klebsiella pneumoniae NBRC 3512 after overnight incubation by microdilution method; format: functional; summary of the method: as §1

Row | SMILES | MIC (Bacillus subtilis) | IC50 (HL-60) | MIC (Klebsiella pneumoniae)
1 | COc1cc2ccc3cc(O)ccc3c2c(OC)c1O | 185 µM (≈ 50.1 µg/mL) | 34.2 µM | 
2 | COc1ccc2c(c1)CCc1cc(OC)c(O)c(OC)c1-2 |  | 31.8 µM | 
3 | COc1cc2ccc3c(OC)c(O)ccc3c2c(OC)c1O | 250 µM (≈ 75.1 µg/mL) | 103 µM | 
4 | COc1cc2c(c(O[C@@H]3O[C@H](CO)[C@@H](O)[C@H](O)[C@H]3O)c1O)-c1c(O)cccc1CC2 [MARYLAURENCINOSIDE A] |  | 52.4 µM | 
5 | CO[C@@]12[C@H](COC(N)=O)C3=C(C(=O)C(C)=C(N)C3=O)N1C[C@@H]1N[C@@H]12 [MITOMYCIN] |  | 0.1 µM | 
6 | CC1(C)S[C@@H]2[C@H](NC(=O)[C@H](N)c3ccccc3)C(=O)N2[C@H]1C(=O)O [AMPICILLIN] | 0.36 µM (≈ 0.126 µg/mL) |  | 107 µM (≈ 37.5 µg/mL)
7 | COc1c(O)cc2c(c1OC)-c1ccc(O)cc1CC2 [ERIANTHRIDIN] |  | 44.6 µM | 
8 | COc1c(O)c2c(c(OC)c1O)-c1c(O)cccc1CC2 [MARYLAURENCINOLS B] | 65.1 µM (≈ 18.8 µg/mL) | 174 µM | 
9 | COC1=CC(=O)C2=C(CCc3cccc(O)c32)C1=O [EPHEMERANTHOQUINONE B] | 4.88 µM (≈ 1.25 µg/mL) | 2.8 µM | 
10 | COc1cc2c(c(OC)c1O)-c1c(O)cccc1CC2 [MARYLAURENCINOLS A] |  | 96.8 µM | 
11 | COc1cc2ccc3cccc(O)c3c2c(OC)c1O [BULBOPHYLLANTHRIN] | 185 µM (≈ 50.1 µg/mL) | 52.4 µM | 185 µM (≈ 50.1 µg/mL)
12 | COc1ccc2c(ccc3cc(OC)c(O)c(OC)c32)c1 | 52.8 µM (≈ 15 µg/mL) | 19.3 µM | 

Source: ChEMBL document CHEMBL2040744, “Phenanthrene derivatives from Cymbidium Great Flower Marie Laurencin and their biological activities” (J Nat Prod, 2012)
